Screening results deposited in PubChem by several laboratories.
TAAR1 antag: human TAAR1 antagonism | Q96RJ0 | CHO RD-HGA16 TAAR1, Fluo-8 calcium fluorescence, antagonist | inhibition, % at 3 µM | 360,000 compounds, 1.5% hits;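 active means inhibition above a per-plate cutoff, the mean inhibition of test compounds on that plate plus 3 SD, cut at about 49% in these data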
Target sequence (Q96RJ0 whole entry, looked up): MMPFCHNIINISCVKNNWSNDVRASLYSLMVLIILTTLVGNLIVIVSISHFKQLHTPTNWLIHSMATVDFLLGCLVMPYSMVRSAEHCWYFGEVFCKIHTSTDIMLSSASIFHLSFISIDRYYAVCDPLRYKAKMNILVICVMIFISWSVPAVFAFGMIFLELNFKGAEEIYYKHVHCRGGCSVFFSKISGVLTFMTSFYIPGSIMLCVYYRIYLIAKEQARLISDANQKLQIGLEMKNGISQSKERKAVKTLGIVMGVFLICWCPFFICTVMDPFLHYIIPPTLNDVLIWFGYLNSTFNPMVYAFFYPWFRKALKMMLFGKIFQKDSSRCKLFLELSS
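Material: CHO RD-HGA16 cells bearing hTAAR1; compound dosing: one-point dosing, 3 µM nominal final; schedule: dye loading 75 min at 37 °C, then 30 min room temperature; measured by: calcium fluorescence with Fluo-8; control set: vehicle and agonist controls; replication: n of 1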
TAAR1 ag: agonists of human TAAR1 | 360,000 compounds, 0.99% hits | CHO RD-HGA16 TAAR1, Fluo-8 calcium fluorescence; vehicle wells 0%, saturating PEA agonist 100% | activation, % at 3 µM | Q96RJ0 | AID 624467;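 active means activation above the mean activation of all test compounds in the run plus 3 SD, cut at about 38% in these data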
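Assay system: CHO-derived RD-HGA16 cells with stable Gα16 and human TAAR1; timing: 17-24 h seeding, 75 min 37 °C dye, 30 min RT; read-out: % activation from peak over basal fluorescence ratio, DMSO-to-PEA scaled; measured by: kinetic Fluo-8 calcium fluorescence; benchmarks: low control DMSO, high control PEA (EC100); doses: 3 µM single concentration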
GPR7 antag: human neuropeptides B/W receptor 1 antagonism; P48145; GPR7-expressing cells, fluorescence antagonist assay; AID 1861; 290,000 compounds, 1.1% hits; inhibition, % at 4.4 µM; in the data active means inhibition above about 16%, passing the limit was not always enough;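 further: cells stimulated with the agonist NPW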
Target sequence (P48145 whole entry, looked up): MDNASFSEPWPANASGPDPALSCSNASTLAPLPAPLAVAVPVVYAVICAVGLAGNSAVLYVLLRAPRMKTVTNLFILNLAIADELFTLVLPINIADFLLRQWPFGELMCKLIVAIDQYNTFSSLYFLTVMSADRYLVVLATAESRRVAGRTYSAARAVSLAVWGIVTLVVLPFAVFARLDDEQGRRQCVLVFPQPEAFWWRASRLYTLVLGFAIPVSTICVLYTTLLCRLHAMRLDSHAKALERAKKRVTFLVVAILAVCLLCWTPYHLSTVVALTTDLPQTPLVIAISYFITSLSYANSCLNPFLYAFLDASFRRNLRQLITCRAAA
TRPML3 agonist: agonists of human TRPML3 channel; Q8TDD5; HEK293 TRPML3-YFP, Fluo-8 calcium fluorescence; 100% = the carbachol control signal; activation, % at 3 µM; 220,000 compounds, 0.29% hits;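 active means activation above its plate's cutoff, the mean activation of the plate's test wells plus 3 SD, cut at about 12% in these data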
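system = HEK293 cells stably carrying human TRPML3-YFP | doses = one concentration, 3 µM nominal, 0.3% DMSO | timing = dye loading 1 h 37 °C then 30 min ambient, 125 s read | detection = Fluo-8 calcium dye fluorescence, ex 470-495, em 515-575 nm | benchmarks = high control carbachol 87 µM, low control DMSO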
LANA-H2A inh: blocks KSHV LANA binding to histone H2A/H2B. Q9QR71. cell-free LANA-H2A/H2B peptide, fluorescence polarization. inhibition, % (no concentration beside the values). 320,000 compounds, 0.6% hits. AID 2629; in the data active means inhibition mostly above about 10%, no sharp cut-off; inactive means mostly below about 6.7%
TRPN1 ag: agonists of zebrafish TRPN1 channel; HEK293 zebrafish TRPN1-YFP, Fluo-8 calcium fluorescence; 100% = response to 87 µM carbachol; activation, % at 3 µM; 220,000 compounds, 0.18% hits; AID 1424;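 active means activation above its plate's cutoff, the mean activation of test wells on that plate plus 3 SD, cut at about 19% in these data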
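Material – zebrafish TRPN1-YFP in HEK293 cells · Doses – 3 µM single point · Schedule – dye 1 h 37 °C plus 30 min RT · Signal – Fluo-8 calcium fluorescence, excitation 470-495 nm, emission 515-575 nm · Read-out – % activation versus carbachol response · Control set – carbachol high, DMSO low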
TAAR1 nonsel count: nonselective antagonist in TAAR1 antagonist counter-screen | shares compounds with TAAR1 antag | counterscreen cell line, calcium fluorescence, antagonist mode | inhibition, % at 3 µM | 2,400 compounds, 77% hits | AID 651780; in the data active means inhibition above about 22%;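 further: CHO-Ga16 host cells stimulated with ATP at an EC80 level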
TAAR1 antag conf: human TAAR1 antagonism, confirmed. shares compounds with TAAR1 antag. TAAR1-expressing cells, fluorescence antagonist read-out. inhibition, % at 3 µM. 2,400 compounds, 40% hits. AID 651785; in the data active means inhibition above about 49%;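 further: CHO-Ga16 host cells challenged with agonist PEA near its EC80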
Ga16 ag counter: nonselective Ga16 agonist in TAAR1 antagonist counter-screen; shares compounds with TAAR1 antag; Ga16-expressing cells, calcium fluorescence, agonist counterscreen; activation, % at 3 µM; 2,400 compounds, 18% hits; AID 651953; in the data active means activation above about 12%
TAAR1 ag counter: activates human TAAR1 in antagonist counter-screen. 2,400 compounds, 2% hits. shares compounds with TAAR1 antag. activation, % at 3 µM. AID 651955. hTAAR1 cell line, fluorescence activation, agonist mode; in the data active means activation above about 37%;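 further: CHO cells stably expressing TAAR1 with calcium dye readout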
A number is an active result; – = inactive; · = no result shown. This is a sample that favours compounds with a hit; in the whole collection about 3.4% have one here.

SMILES	TAAR1 antag	TAAR1 ag	GPR7 antag	TRPML3 agonist	LANA-H2A inh	TRPN1 ag	TAAR1 nonsel count	TAAR1 antag conf	Ga16 ag counter	TAAR1 ag counter
CCC(=O)N1Cc2cc(C(=O)Nc3nccs3)nc(-c3cccc(-c4ccccc4OC)c3)c2[C@@H]1CCO	73	–	·	·	·	·	29	–	–	–
COC(=O)N/N=C/c1ccccc1OCc1ccccc1	–	–	–	–	–	–	·	·	·	·
Cc1cc2c(c(=O)n1Cc1ccc3c(c1)OCO3)C(c1cccnc1)C(C#N)=C(N)O2 (stereo not given)	–	–	–	–	–	–	·	·	·	·
CCCCNc1ccc2c(c1)OC[C@H](Cc1ccccc1)NS2(=O)=O	–	–	·	·	·	·	·	·	·	·
O=C(NCCc1ccc(Cl)cc1)C1CCN(S(=O)(=O)c2cccs2)CC1	61	–	–	–	–	–	–	50	16	–
Cc1ccccc1Cn1nc(C)c(NC(=O)c2sc3ccccc3c2Cl)c1C	55	–	–	–	–	–	26	–	–	–
Cc1cccc(Cn2nc(C(C)(C)C)cc2C(=O)Nc2ccc(F)cc2)c1	70	–	–	–	–	–	31	–	–	–
Cc1cc(C)nc(Nc2nc(C(N)Cc3ccccc3)cs2)n1 (stereo not given)	–	–	·	·	·	·	·	·	·	·
CC(C)CN1CCC(=O)N([C@H](CSc2ccccc2)Cc2ccccc2)CC1	53	–	–	·	–	·	–	–	–	–
COc1ccccc1N(Cc1ccccc1)S(=O)(=O)c1cccc(C(=O)Nc2ccccn2)c1	74.6	–	–	·	–	·	–	–	–	–
Cc1noc(C)c1S(=O)(=O)N(C)C[C@@H]1OCc2cnnn2CCCC(=O)N([C@@H](C)CO)C[C@@H]1C	–	–	·	·	·	·	·	·	·	·
COc1cc(-c2nnc(SCC(=O)c3ccc(C)cc3)o2)cc(OC)c1OC	54.2	–	–	–	–	–	26.2	–	–	–
COc1ccc(-c2csc(NC(=O)c3cccc(N4C(=O)CCC4=O)c3)n2)cc1OC	65	–	·	·	–	·	–	–	–	–
CCOC(=O)Cc1csc(/N=C/c2c(O)n(-c3ccccc3C(F)(F)F)c(=O)c3ccccc23)n1	75	–	–	–	–	–	34	56	–	–
CCCc1ccc(-c2cc(NC(=O)Cc3c(C)[nH]c4ccccc34)ccc2Nc2cccnc2)cc1	–	–	·	·	·	·	·	·	·	·
O=C(Cc1ccc(F)cc1)Nc1nc(-c2ccc(F)c(F)c2)cs1	73.6	–	–	·	–	·	34.2	–	–	–
Cc1ccc(CN2C(=O)CCC2(C)c2nnnn2Cc2ccccc2)cc1 (stereo not given)	–	–	·	·	·	·	·	·	·	·
CC1CC(C)CN(S(=O)(=O)c2ccc(NC(=O)[C@@H]3CCCN3C(=O)c3cccs3)cc2)C1 (stereo not given in full)	–	–	·	·	–	·	·	·	·	·
CN(C)S(=O)(=O)c1cccc(C(=O)Nc2ccccc2C(=O)NC2CC2)c1	–	–	·	·	–	·	·	·	·	·
CC(C)CN(CC(C)C)S(=O)(=O)N1CCC(C(=O)NCCc2ccc(Cl)cc2)CC1	49	–	–	–	–	–	32	53	–	–
Cc1nn(-c2ccccc2)c(C)c1NC(=O)COC(=O)c1ccc(Cl)c(N)c1	72	–	·	·	–	·	30	50	12	–
COc1cc(/C=N/NC(=O)C(=O)/C=C2\NC(C)(C)Cc3ccccc32)ccc1O	52	–	–	–	–	–	23	–	–	–
O=C(N/N=C/c1ccc(F)cc1)c1cccc(NC(=O)c2ccc(F)cc2)c1	69	–	–	·	–	·	38	66	13	–
COc1ccc2[nH]cc(CCNC(=O)Nc3ccccc3C)c2c1	–	–	–	·	–	·	·	·	·	·
CC(=O)c1ccc(NC(=O)c2ccc(COc3ccccc3[N+](=O)[O-])o2)cc1	·	·	–	–	–	–	–	·	–	·
SMILES	TAAR1 antag	TAAR1 ag	GPR7 antag	TRPML3 agonist	LANA-H2A inh	TRPN1 ag	TAAR1 nonsel count	TAAR1 antag conf	Ga16 ag counter	TAAR1 ag counter
O=C(c1ccccc1)N1CCC2CCN(CCc3ccccc3)CC21 (stereo not given)	–	–	·	·	·	·	·	·	·	·
N#Cc1c(-c2ccccc2)cc2nc3ccccc3n2c1N	–	–	–	–	–	–	·	·	·	·
Cc1ccc(CN2CCc3[nH]c(=S)[nH]c(=O)c3C2)cc1	–	–	–	·	–	·	·	·	·	·
COc1ccc(CCNC(=O)CN(c2ccccc2OC)S(=O)(=O)c2ccc(C)cc2)cc1	–	–	–	·	–	·	·	·	·	·
Cc1cccnc1NC(=O)Nc1cccc(Cl)c1	–	–	–	·	–	·	·	·	·	·
COC(=O)c1cc(NC(=O)c2cc(C(C)(C)C)nn2Cc2ccc(F)cc2)ccc1N1CCOCC1	63	–	–	–	–	–	31	–	–	–
CCN1C/C(=C/c2ccc(OC)c(O)c2)C(=O)/C(=C/c2ccc(OC)c(O)c2)C1	–	–	–	–	–	–	·	·	·	·
Cc1cc(OCC(=O)OCC(=O)N2CCc3ccccc3C2)ccc1Cl	–	–	·	·	–	·	·	·	·	·
c1ccc(Cc2cnc(N3CCN(Cc4cccc(-c5ccsc5)n4)CC3)nc2)cc1	–	–	·	·	·	·	·	·	·	·
COCCNc1nc(Oc2ccc(NC(C)=O)cc2)c2sc(-c3ccccc3)cc2n1	55	–	·	·	·	·	52	50	–	–
Oc1[nH]c2ccccc2c1N=Nc1ccc(F)cc1	–	–	–	–	–	–	·	·	·	·
COc1cc(C(=O)N/N=C/c2ccc(OC(=O)c3ccccc3Cl)cc2)ccc1O	80	–	–	·	–	·	30	58	–	–
Cc1cccc2nc(-c3ccco3)c(Nc3ccc4c(c3)OCCO4)n12	–	–	–	–	–	–	·	·	·	·
Cc1cccc(NC(=O)CNC(=O)CN2C(=O)NC3(CCc4ccccc43)C2=O)c1C (stereo not given)	–	–	·	·	·	·	·	·	·	·
O=C(NCCN1CCOCC1)c1ccc(/C=C2\Sc3ccccc3N(Cc3ccccc3F)C2=O)cc1	69.1	–	–	·	–	·	33.7	49.8	13.0	–
O=C1[C@@H]2[C@H](C(=O)N1CC(O)COCc1ccccc1)C1C=C[C@H]2C1 (stereo not given in full)	–	–	·	·	·	·	·	·	·	·
